Source: PubChem BioAssay
Most compounds without a hit are left out; they make up all but 3.6% or so of the library.
PAFAH1B2 inh – inhibitors of human PAFAH1B2. P68402. recombinant PAFAH1B2, FP-rhodamine activity probe, fluorescence polarization. inhibition, % at 3.39 µM. 1.2% of 340,000 active. AID 492953;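 active = inhibition above the mean of all tested compounds plus 3 SD, cut at about 24% in these data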;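 note: 0% = enzyme with DMSO and 100% = wells lacking PAFAH1B2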
PAFAH1B3 inh – inhibitors of human PAFAH1B3 | 0.28% of 340,000 active | AID 492972 | Q15102 | inhibition, % at 3.39 µM | recombinant PAFAH1B3, FP-rhodamine probe, fluorescence polarization;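 active = inhibition above the screen-wide average of all tested compounds plus 3 SD, cut at about 25% in these data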;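 note: 0% = enzyme with DMSO only and 100% = wells lacking PAFAH1B3 protein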
Target sequence (Q15102 whole entry, looked up): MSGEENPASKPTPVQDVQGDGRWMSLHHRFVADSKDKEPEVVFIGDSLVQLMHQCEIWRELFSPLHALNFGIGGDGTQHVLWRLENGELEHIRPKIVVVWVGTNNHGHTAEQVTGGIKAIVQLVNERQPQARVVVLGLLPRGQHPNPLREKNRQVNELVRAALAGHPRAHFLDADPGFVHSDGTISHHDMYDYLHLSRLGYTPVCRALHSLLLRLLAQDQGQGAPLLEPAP
pPAFAH FP inh – inhibitors of human plasma PAF acetylhydrolase (pPAFAH); Q13093; recombinant pPAFAH, FP-rhodamine probe fluorescence polarization; inhibition, % at 3.39 µM; 1.5% of 330,000 active; AID 463082;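 active = inhibition above the mean inhibition across the screen plus 3 SD, cut at about 25% in these data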;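 note: inhibitors block binding of the rhodamine activity-based probe so polarization drops; 0% = enzyme with DMSO and 100% = wells lacking pPAFAH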
Target sequence (Q13093 whole entry, looked up): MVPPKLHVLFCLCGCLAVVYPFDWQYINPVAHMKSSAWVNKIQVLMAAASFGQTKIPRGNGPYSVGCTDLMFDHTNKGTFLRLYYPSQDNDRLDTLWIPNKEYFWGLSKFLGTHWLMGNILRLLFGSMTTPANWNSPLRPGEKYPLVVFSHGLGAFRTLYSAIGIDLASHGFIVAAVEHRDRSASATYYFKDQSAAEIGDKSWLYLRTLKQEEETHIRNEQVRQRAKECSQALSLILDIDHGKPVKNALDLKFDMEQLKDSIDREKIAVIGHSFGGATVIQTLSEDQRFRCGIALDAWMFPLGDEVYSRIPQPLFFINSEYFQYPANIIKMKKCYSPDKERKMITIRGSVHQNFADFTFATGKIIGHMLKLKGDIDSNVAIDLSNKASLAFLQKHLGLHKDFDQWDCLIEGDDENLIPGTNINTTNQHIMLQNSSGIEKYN
IMP-1 inh-1 – blocks Pseudomonas aeruginosa IMP-1 metallo-beta-lactamase; 0.45% of 290,000 active; AID 1556; purified IMP-1, nitrocefin hydrolysis, epi-absorbance fluorescence; inhibition, % at 5.6 µM;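 active = inhibition above the mean plus 3 SD of all compounds in the same screening run, cut at about 4.5% in these data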;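 note: 0% = IMP-1 with DMSO and 100% = DMSO wells lacking enzyme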
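System: Purified IMP-1 | Read-out basis: Percent enzyme inhibition | Controls: IMP-1 with DMSO as 0%, enzyme-free DMSO as 100% | Replicates: One well per compound | Doses: 5.6 µM nominal single concentration | Detection: Epi-absorbance fluorescence, 480 nm excitation, 530 nm emission | Incubation: 25 °C, 15 min preincubation, 25 min reaction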
PAFAH2 FP inh – inhibitors of human PAFAH2. Q99487. recombinant PAFAH2, FP-rhodamine activity probe, fluorescence polarization. inhibition, % at 3.39 µM. 0.99% of 340,000 active. AID 492956;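 active = inhibition above the mean over all tested compounds plus 3 SD, cut at about 30% in these data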;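 note: inhibitors block probe labeling of enzyme so polarization drops; 0% = enzyme with DMSO and 100% = wells lacking PAFAH2 protein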
VIM-2 inhibitor – blocks Pseudomonas aeruginosa VIM-2 metallo-beta-lactamase | purified VIM-2, nitrocefin hydrolysis, epi-absorbance fluorescence | inhibition, % at 5.6 µM | 0.89% of 290,000 active;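 active = inhibition above the mean of all tested compounds plus 3 SD, cutoff set per screening run, cut at about 7.5% in these data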;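 note: red hydrolysis product quenches plate fluorescence so inhibitors raise well fluorescence; 0% = enzyme with DMSO and 100% = DMSO without enzyme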
IMP-1 inh-2 – blocks IMP-1 metallo-beta-lactamase in VIM-2 selectivity screen | 1,300 tested, under 10 active | shares compounds with VIM-2 inhibitor | inhibition, % at 5.6 µM | purified IMP-1, nitrocefin hydrolysis, epi-absorbance fluorescence; call rule not given here;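 note: 0% = enzyme with vehicle and 100% = vehicle without enzyme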
VIM-2 FRET ctr – counter-screen for VIM-2 inhibitors: epi-absorbance artifacts via FRET; shares compounds with VIM-2 inhibitor; inhibition, % at 5.6 µM; 23% of 1,300 active; purified VIM-2, CCF2 FRET substrate hydrolysis;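 active = inhibition above the mean of all tested compounds plus 3 SD, cut at about 19% in these data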;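 note: 0% = VIM-2 plus DMSO and 100% = no enzyme wells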
TEM-1 counter – TEM-1 inhibition, counter-screen for VIM-2 inhibitors | shares compounds with VIM-2 inhibitor | 3% of 1,300 active | inhibition, % at 5.6 µM | Purified TEM-1, nitrocefin hydrolysis, epi-absorbance fluorescence;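 active = inhibition above that campaign's mean inhibition plus 3 SD, cut at about 0.46% in these data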;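 note: 0% = TEM-1 with DMSO and 100% = TEM-1 with 100 µM potassium clavulanate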
VIM-2 inh conf – confirmation of P. aeruginosa VIM-2 metallo-beta-lactamase inhibitors | AID 2187 | inhibition, % at 5.6 µM | 96% of 1,300 active | shares compounds with VIM-2 inhibitor | purified VIM-2, nitrocefin hydrolysis, epi-absorbance;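 active = inhibition of the VIM-2 beta-lactamase enzyme above about 11% from the earlier first-round screen, limit read from the data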;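 note: 0% = VIM-2 with DMSO and 100% = buffer wells without enzyme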
An asterisk follows results filed as active; · = not tested or not shown.

SMILES	PAFAH1B2 inh	PAFAH1B3 inh	pPAFAH FP inh	IMP-1 inh-1	PAFAH2 FP inh	VIM-2 inhibitor	IMP-1 inh-2	VIM-2 FRET ctr	TEM-1 counter	VIM-2 inh conf
O=C(CNC(=O)c1ccco1)OCC(=O)c1ccc(Br)cc1	11	2	0	0	-2	0	·	·	·	·
COc1ccc(C2=NOC(Cn3nc(C(=O)NCc4ccccc4OC)cc3-c3ccccc3)C2)cc1 (configuration not stated)	1	-3	8	·	-7	·	·	·	·	·
COc1cccc(C2c3cc4c(cc3OC(NNC(N)=O)C2C)OCO4)c1O (configuration not stated)	5	2	·	·	4	·	·	·	·	·
COc1ccc(C(NC(=O)CN2C(=O)NC3(CCc4ccccc43)C2=O)c2ccc(OC)cc2)cc1 (configuration not stated)	5	5	·	·	1	·	·	·	·	·
O=C(Cc1ccc(S(=O)(=O)N2CCOCC2)s1)N1CCN(c2cccc(C(F)(F)F)c2)CC1	3	-9	3	-4	-3	-2	·	·	·	·
Cc1nnc2c3ccccc3c(-c3ccccc3)nn12	0	1	1	0	6	24*	-1	1	1.9*	43*
CCc1cc(=O)oc2cc(C)cc(OCC(=O)NC3CCN(Cc4ccccc4)CC3)c12	2	-1	2	-4	4	13*	-3	0	-5	24*
COc1cc(/C=C2\CCC(C)C3=C(c4cc(OC)c(OC)c(OC)c4)C(C#N)=C(N)OC32)cc(OC)c1OC (configuration not stated)	-3	-2	·	·	-8	·	·	·	·	·
Cc1cc2[nH]c(=O)c(=O)[nH]c2cc1S(=O)(=O)N1CCN(c2ccccc2)CC1	12	2	3	0	0	2	·	·	·	·
CCOc1cc(Br)c(CN2C(=O)NC3(CCCCCC3)C2=O)cc1OCC	-2	10	8	-2	5	0	·	·	·	·
CCN1CCN(C(=O)CSc2nc3c(c(=O)n(C)c(=O)n3C)n2C)CC1	0	-3	0	-1	5	76*	-2	2	-4	85*
COc1ccc(CNC(=O)Cn2ccc3cc(S(=O)(=O)N4CCCC4)ccc32)cc1OC	5	8	0	-4	4	-3	·	·	·	·
COc1ccc(S(=O)(=O)N2CCCCC2)cc1NC(=O)Cc1ccc(Br)cc1	15	1	·	·	9	·	·	·	·	·
O=C(COc1cc2oc(=O)c3c(c2cc1Cl)CCC3)NCCCN1CCCC1=O	3	3	0	-3	-4	18*	-2	0	-6	32*
O=C(O)C(C(=O)/C=C/c1ccco1)=C1SCCS1	6	4	24	-2	12	-3	·	·	·	·
O=C(Cn1c(=O)oc2ccccc21)Nc1ccc(Br)cc1	-1	8	-5	-1	-2	-2	·	·	·	·
O=C(CN(Cc1ccccc1Cl)C(=O)CNS(=O)(=O)c1ccc(F)cc1)NCC1CCCO1 (configuration not stated)	-1	-5	4	-2	4	-3	·	·	·	·
CN(CC(=O)Nc1cccc(F)c1)C(=O)/C=C/c1ccc2ccccc2n1	1	2	0	0	3	0	·	·	·	·
Cc1ccc(C(=O)NC(=S)Nc2ccc(S(=O)(=O)N3CCN(C)CC3)cc2)cc1	-1	0	3	-2	0	31*	-2	0	-8	63*
CCN(CC)CC(O)c1ccc2ccc3ccc(O)cc3c2c1 (configuration not stated)	6	0	·	·	13	·	·	·	·	·
Cc1cc(C(=O)OCC(=O)Nc2cc(Cl)ccc2C)c(C)o1	-1	-1	4	·	14	·	·	·	·	·
CN(C)CCN(Cc1ccco1)C(=O)c1cc2c(Cl)nc3ccccc3c2s1	6	11	2	-1	3	13*	-2	0	-4	36*
CCCCOc1ccc(N(CC(=O)NCCOC)C(=O)CCC(=O)Nc2ccccn2)cc1	-2	-5	2	-4	-2	-2	·	·	·	·
CCNC(=S)Nc1cc(C)ccn1	-6	3	0	-3	-2	-4	·	·	·	·
CCN1CCN(c2cc3c(nn2)Oc2ccccc2N3C)CC1	1	3	5	-4	-2	13*	-3	11	-8	25*
SMILES	PAFAH1B2 inh	PAFAH1B3 inh	pPAFAH FP inh	IMP-1 inh-1	PAFAH2 FP inh	VIM-2 inhibitor	IMP-1 inh-2	VIM-2 FRET ctr	TEM-1 counter	VIM-2 inh conf
Cc1ccc(S(=O)(=O)c2cc3c(=O)n4ccccc4nc3n(CCCN3CCOCC3)c2=N)cc1C	-4	9	11	-1	15	10*	·	·	·	·
N#Cc1ccc(CSc2ccc(S(=O)(=O)N3CCCC3)cn2)cc1	6	6	-1	·	5	·	·	·	·	·
Cc1ccc(C)c(CSc2ccc3nnc(-c4ccccn4)n3n2)c1	-1	2	1	-3	9	14*	-3	-3	-8	25*
O=C1Nc2cc(C(=O)NCCCN3CCCC3)ccc2S/C1=C\c1ccccc1	0	-4	6	0	-7	14*	-2	32*	-6	23*
CC(=O)N1CCN(S(=O)(=O)c2ccc(C)cc2)C1c1ccc(N(C)C)cc1 (configuration not stated)	-2	1	1	-3	-3	31*	-3	51*	-4	37*
CCc1ccc(NC(=O)Cn2cc([N+](=O)[O-])nc2C)cc1	-2	-2	·	-4	0	-1	·	·	·	·
CCc1ccc(/C=N/Nc2ncnc3nc[nH]c23)cc1	7	9	3	-3	5	15*	-3	-15	-1	43*
Cc1cccc(N2C(=O)N3[C@H]4c5ccccc5OC[C@@H]4[C@@H](c4ccccc4)[C@@]3(C)C2=O)c1	4	7	5	·	2	·	·	·	·	·
COC(=O)Cn1cnc2c(cnn2-c2ccc(C)cc2)c1=O	4	1	-1	-1	-4	-1	·	·	·	·
Cc1cc(OCC(=O)N2CCC[C@@H]2C(=O)O)c2c(C)c(C)c(=O)oc2c1	6	4	0	-3	6	27*	-3	51*	-5	33*
COc1ccc(NC(=O)c2ccc(NC(=O)CN3CCC(C(N)=O)CC3)cc2)cc1	-2	0	3	·	2	·	·	·	·	·
O=C1Nc2cc(C(=O)NCCCN3CCOCC3)ccc2S/C1=C/c1ccccc1F	-1	6	17	-1	2	30*	-3	49*	-6	34*
Cc1ccc(/C=c2\sc3nc(-c4cccnc4)nn3c2=O)cc1	9	-2	3	-3	5	56*	-2	65*	-5	60*
COC(=O)c1ccc(CSc2ccc3nnc(-c4ccccn4)n3n2)o1	3	5	-5	-4	6	21*	-4	3	-5	38*
CC(C)C1=CC(=Nc2ccc(S(N)(=O)=O)cc2)C=C(C(C)C)C1=O	3	-4	·	2	-2	1	·	·	·	·
